{"data": "Measured values of several laboratories", "target": "Serine/threonine-protein kinase PAK 1 (PAK1, Homo sapiens, UniProt Q13153)", "note": "Protocols differ between the studies behind these lines."}
{"SMILES": "C#Cc1n[nH]c2c(-c3cn(C(C)c4ccccn4)c(=O)[nH]c3=O)cc(F)cc12 (centres unmarked)", "assay": "enzyme activity, inhibitor", "setting": "1 µM", "measurement": "inhibition", "value": "3.4%"}
{"SMILES": "N#CC1(c2ccccn2)CCN(Cc2cc(C(=O)O)c(=O)n3ccccc23)CC1", "assay": "cell-free assay, competition with immobilised ligand", "setting": "1 µM", "measurement": "remaining binding", "value": "86%"}
{"SMILES": "Cn1cc(-c2cc(F)cc(N3CCn4c(cc5c4CCCC5)C3=O)c2CO)cc(Nc2ccc(N3CCN(C4COC4)CC3)cn2)c1=O", "assay": "enzyme activity, inhibitor", "setting": "0.1 µM", "measurement": "inhibition", "value": "5%"}
{"SMILES": "Cc1nn(C)cc1-c1nc2c(N3CCN(Cc4ccc(Cl)cc4)CC3)c(Cl)cnc2[nH]1", "assay": "binding, competition with immobilised ligand", "setting": "1 µM", "measurement": "remaining binding", "value": "100%"}
{"SMILES": "Cn1cc(-c2cccc(N3CCc4c(sc5c4CC(C)(C)C5)C3=O)c2CO)cc(Nc2ccncn2)c1=O", "assay": "enzyme activity, inhibitor", "setting": "1 µM", "measurement": "inhibition", "value": "9%"}
{"SMILES": "Nc1ncc(-c2nc(N3CCOCC3)nc(N3CCOCC3)n2)c(C(F)F)n1", "assay": "binding, competition with immobilised ligand", "setting": "10 µM", "measurement": "remaining binding", "value": "63%"}
{"SMILES": "COc1cc(Nc2ncc(F)c(Nc3ccc4c(n3)NC(=O)C(C)(C)O4)n2)cc(OC)c1OC", "assay": "binding, competition with immobilised ligand", "setting": "10 µM", "measurement": "inhibition", "value": "91%"}
{"SMILES": "C#Cc1n[nH]c2c(-c3cn([C@@H](C)c4ccccc4)c(=O)[nH]c3=O)cc(F)cc12", "assay": "enzyme activity, inhibitor", "setting": "0.1 µM", "measurement": "inhibition", "value": "5.7%"}
{"SMILES": "COc1ncccc1-c1cnn2ccc(N3CCN(C(=O)OC(C)C)CC3)nc12", "assay": "binding, competition with immobilised ligand", "setting": "1 µM", "measurement": "remaining binding", "value": "100%"}
{"SMILES": "Cn1cncc1[C@@](O)(COc1ccc(C#N)cc1-c1ccc(OC(F)(F)F)cc1)c1ccc(C#N)cc1", "assay": "cell-free assay, competition with immobilised ligand", "setting": "1 µM", "measurement": "remaining binding", "value": "100%"}
{"SMILES": "O=c1[nH]c2ccccc2n1C1CCN(Cc2ccc(-c3[nH]c4cc5ncnc5cc4nc3-c3ccccc3)cc2)CC1", "assay": "cell-free assay", "setting": "0.5 µM", "measurement": "remaining signal", "value": "90.6%"}
